In all, about 65,000 compounds went through this assay and about 1,200 (1.8%) were called active.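 Rule for the calls: active = activation above the mean activation of all tested compounds plus 3 SD (cut at about 50% in these data); inactive = the rest.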 Shown is part of a subset that was picked to be rich in actives.

Chain of Steroidogenic factor 1 (Homo sapiens) (Q13285 whole entry, looked up, the tested form may be a part): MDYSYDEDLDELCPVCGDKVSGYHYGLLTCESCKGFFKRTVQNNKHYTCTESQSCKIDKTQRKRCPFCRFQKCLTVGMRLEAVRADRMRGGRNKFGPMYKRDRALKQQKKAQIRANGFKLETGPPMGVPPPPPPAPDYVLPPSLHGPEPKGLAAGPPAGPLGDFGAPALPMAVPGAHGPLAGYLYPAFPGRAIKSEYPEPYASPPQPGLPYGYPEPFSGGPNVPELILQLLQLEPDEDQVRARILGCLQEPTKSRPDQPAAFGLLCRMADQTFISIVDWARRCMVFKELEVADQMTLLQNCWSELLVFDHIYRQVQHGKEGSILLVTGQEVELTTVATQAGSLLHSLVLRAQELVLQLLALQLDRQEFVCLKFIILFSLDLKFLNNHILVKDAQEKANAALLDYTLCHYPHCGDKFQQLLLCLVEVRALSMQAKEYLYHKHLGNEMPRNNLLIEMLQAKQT

The assay concerns the target Steroidogenic factor 1 (Homo sapiens) (UniProt Q13285). Put plainly: activators of human SF-1, primary screen, cell-based, CHO-K1, Gal4-SF-1 LBD, luciferase luminescence (AID 522). The settings on record: CHO-K1 Gal4-SF-1 LBD luciferase reporter; at 10 µM; active compounds read high; % increase over DMSO SF-1-specific signal. The essentials: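 Material: Gal4–SF-1 LBD one-hybrid luciferase reporter in CHO-K1 cells | Amount: 4,000 cells per well | Compound dosing: 10 µM single point, 1% DMSO | Schedule: 20 h compound treatment, 37 °C | Measured by: SteadyLite luciferase luminescence | Evaluation: Percent activation versus DMSO | Control set: DMSO-treated SF-1-transfected cells as negative, DMSO-treated mock-transfected cells lacking SF-1 as background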
On the technique in general: Reporter assays use an easily measured gene product as a stand-in for the process of interest.
For the compound `CCOc1cc(N2CCOCC2)c(OCC)cc1NC(=O)COc1cccc2cccnc12`, the activation is 8.2% (inactive).

For the compound `Cn1nnc2cc(C(=O)NCCC3=CCCCC3)ccc21`, the activation is 49.9% (active). The result for `Cc1cc(N2C(=O)C(=O)/C(=C(/O)c3ccccc3)C2c2cccc(Br)c2)no1` (centres undefined) reads 2.6% (inactive); that for `O=C(Cc1ccccc1)n1nc(-c2ccccc2)nc1NCc1ccco1`, 50.5% (active). The value for `COc1ccc(S(=O)(=O)N2CCN(C(=O)c3cccs3)CC2)cc1OC` was -5.5% (inactive).

On to `Cc1ccc(S(=O)(=O)Nc2ccc3ncccc3c2)cc1`, for which the activation was -16.8% (inactive). The result for `O=C(Nc1cccnc1)c1ccc2c(c1)OCO2` reads 13.2% (inactive); that for `CC1Cn2c(nnc2-c2cccs2)S1` (centres undefined), -15.2% (inactive); that for `O=C(OCC(=O)N1CCCC1)c1ccco1`, 14.1% (inactive). The value for `COc1ccc(-n2ncc3c(N4CCc5ccccc54)ncnc32)cc1` was 59.8% (active); that for `CC(Sc1sc(=S)sc1SC(C)C(=O)O)C(=O)O` (centres undefined) was -6.9% (inactive); that for `N#CC1=C(N)C(C#N)(C#N)[C@H](c2ccsc2)[C@H]2COCC=C12` was -1.6% (inactive). Take `Cc1nc2c(c(=O)n1Cc1ccco1)c1nc3ccccc3nc1n2Cc1ccccc1`: the activation is -2.3% (inactive). For the compound `CCOC(=O)c1c(C)[nH]c(C(=O)NCc2ccccc2OC)c1C`, the activation is 24.8% (inactive). The result for `COC(=O)c1cc(Cl)c(NC(=O)c2ccco2)cc1OC` reads -3% (inactive); that for `Cc1ccc(Cc2nc(-c3cccc(C)c3)no2)cc1`, 53.9% (active). The result for `COc1cc(N=Cc2c(O)[nH]c3ccccc23)cc(OC)c1OC` reads -0.5% (inactive).

Turning to `COc1ccc(S(=O)(=O)N2CCCC2)c(C)c1C`, the activation was -8.5% (inactive).

Consider `CC(C)CNC(=O)c1cc(-c2ccc(Br)cc2)on1`, for which the activation is 52.5% (active). Consider `O=C(c1cccc(C(=O)N2CCc3ccccc32)n1)N1CCc2ccccc21`, for which the activation is -0.8% (inactive).

`Cc1ccc(Cn2c(NC(=O)c3ccco3)nc3ccccc32)cc1`: the activation was -1.8% (inactive).

For the compound `O=C(CCS(=O)(=O)c1ccccc1)Nc1nc2c(s1)CCCC2`, the activation is 3.8% (inactive). The value for `CCOC(=O)c1cc(-c2nnc(-c3cc(OC)c(OC)c(OC)c3)o2)c(C)nc1C` was -11% (inactive); that for `O=S(=O)(Nc1ccc2nc(-c3ccco3)[nH]c2c1)c1ccccc1` was 53.5% (active). The value for `O=C(Cc1nn[nH]n1)NCCC1=CCCCC1` was 3.7% (inactive); that for `COc1cc(C2C(C#N)=C(C)NC3=C2C(=O)CC(C)(C)C3)ccc1O` (centres undefined) was 1.5% (inactive). Take `CCOc1cccc(NC(=O)C2CCCN(S(=O)(=O)c3ccc(OC)cc3)C2)c1` (centres undefined): the activation is 0.1% (inactive). The result for `CCC(=O)Oc1cccc(C(=O)Nc2ccc(-c3nnc(-c4ccco4)o3)cc2)c1` reads 79.8% (active); that for `Cc1cccc(-n2nc3c(c2NC(=O)c2ccc(Br)o2)CSC3)c1C`, 9.6% (inactive); that for `CC(=O)Cc1nsc(NC(=O)c2csc3c2CCCC3)n1`, 18% (inactive). The value for `O=c1cc(Cn2nnc(-c3ccc(Cl)cc3)n2)nc2sccn12` was -5.8% (inactive); that for `Cc1cccc(-c2noc(-c3ccc(F)cc3)n2)c1` was 77.6% (active). Take `CCOc1nc(-c2ccc(OC)cc2)ccc1-c1noc(-c2cc(OC)c(OC)c(OC)c2)n1`: the activation is -8.3% (inactive). Regarding `Cc1ccccc1Cn1c(=O)[nH]c2ccccc21`, the activation is -12.9% (inactive). The value for `CCN1C(=O)/C(=C\N2CCN(c3ccccc3)CC2)SC1=S` was -22.3% (inactive). The result for `COc1cccc(N2CCN(C3CC(=O)N(c4ccc(Cl)cc4)C3=O)CC2)c1` (centres undefined) reads -14.7% (inactive). The result for `O=C(Nc1ccc(-c2nnc(-c3ccccc3)o2)cc1)C1CCCO1` (centres undefined) reads 65.9% (active).

As for `CCOC(=O)C1CCN(C(=O)CC2C(=O)N(Cc3ccccc3)C(C)c3nc4ccccc4n32)CC1` (centres undefined), the activation is 14.5% (inactive).

On to `COc1ccc(-n2ncc3c(N4CCCc5ccccc54)ncnc32)cc1`, for which the activation is 33.2% (inactive). The value for `Fc1ccc2nc(N3CCCCC3)sc2c1` was 43.3% (inactive); that for `O=C(c1cc(-c2ccccc2O)on1)N1CCCC1` was 20.3% (inactive); that for `O=C(Nc1ccc(Cl)cn1)c1cnn2cccnc12` was 63.8% (active). As for `CCOC(=O)c1ccn(-c2nc(-c3ccco3)cc(C(F)(F)F)n2)n1`, the activation was 0.6% (inactive).

`Clc1ccc(Cc2nn3c(-c4ccncc4)nnc3s2)cc1`: the activation was 15.3% (inactive). The value for `Cc1cccc(N2CCN(S(=O)(=O)c3ccc4c(c3)c(=O)n(C)c(=O)n4C)CC2C)c1` (centres undefined) was 3.8% (inactive). The result for `O=C(c1cnn2ccccc12)N1CCc2ccccc21` reads 111% (active). The result for `O=C(CN1C(=O)NC2(CCCCC2)C1=O)NCCC1=CCCCC1` reads 2.8% (inactive).

As for `Cc1ccc(N2C(=O)c3ccccc3C2(O)c2ncc[nH]2)cc1` (centres undefined), the activation is 6.2% (inactive). The result for `C=CCNC(=O)c1ccc(C)c(Br)c1` reads -12.1% (inactive). The result for `Nc1ccc(-c2nnc(-c3ccc(-c4ccccc4)cc3)o2)cc1` reads 55.2% (active). The result for `CC(=O)Nc1ccc(S(=O)(=O)N2CCN(C3CCCCCCC3)CC2)cc1` reads -6.4% (inactive). In the case of `CCOC(=O)C1CCN(C(=O)Cc2c(C(=O)O)[nH]c3ccccc23)CC1`, the activation was -12.1% (inactive).

For `CCc1nnc(NC(=O)C2CCCN2S(=O)(=O)c2ccccc2)s1` (centres undefined), the activation was -4.2% (inactive). On to `COc1ccc(CNC(=O)c2c(C)cc(=O)oc2C)cc1OC`, for which the activation was 7.4% (inactive). In the case of `CCSc1nc(C)nc2c1oc1ccccc12`, the activation is -10.2% (inactive). The value for `Cc1occc1C(=O)Nc1nnc(-c2ccncc2)s1` was 20.4% (inactive). Consider `O=C(Nc1ccc(Oc2ccccc2)cc1)c1ccco1`, for which the activation was 44% (inactive). The result for `O=C(Nc1nnc(CCc2ccccc2)s1)C1CCCO1` (centres undefined) reads 21.6% (inactive).

In the case of `CCOC(=O)C1CCCN(C(=O)c2ccc(CS(=O)(=O)c3ccc(Br)cc3)o2)C1` (centres undefined), the activation is 19.7% (inactive). Turning to `COc1ccc(NC(=O)c2cccc(NC(=O)c3ccco3)c2)c(OC)c1`, the activation is -29.9% (inactive).

With `Cc1cc2nc(-c3ccc(NC(=O)c4cccnc4)cc3)oc2cc1C`, the activation is 54.8% (active). The value for `CC(=O)N1CCC(C(=O)Nc2nc(-c3ccccc3)ns2)CC1` was -1.6% (inactive); that for `COc1ccc(CCNC(=O)CSc2nc(C)nc3c2oc2ccccc23)cc1OC` was 27.4% (inactive); that for `O=C(Nc1ccc(-c2nnc(-c3ccccc3)o2)cc1)c1ccc(Br)o1` was 10.9% (inactive).

Values taken from PubChem BioAssay AID522 (The Scripps Research Institute Molecular Screening Center, 2006).
